Calls of active or inactive are those of the source. The calls are words filed in the database; no cut-off is given here.
Tests used:
MDA-MB-435 [1] = experiment: Cell cycle arrest in human MDA-MB-435 cells assessed as increase in cyclin B1 expression at 0.25 to 1 uM after 12 to 24 hrs by Western blotting analysis; type: functional, cell-based
How it was run: (§1)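 Treated MDA-MB-435 cells lysed in ice-cold Tris-HCl pH 7.4 buffer with Triton, phosphatase and protease inhibitors. Lysates clarified, boiled in SDS loading buffer, run on 8-12% SDS-PAGE and blotted. Membranes blocked in 5% skim milk, probed with primary antibodies, then peroxidase secondaries with ECL detection. β-actin as loading control.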

MDA-MB-435 [2] = experiment: Induction of apoptosis in human MDA-MB-435 cells assessed as viable cells at 0.5 uM after 24 hrs by annexin-V FITC/propidium iodide staining-based flow cytometry (reference value: 98.62 +/- 0.25%); type: functional; settings: MDA-MB-435, 24 h, read-out: Activity
How it was run: (§2)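 MDA-MB-435 cells treated 24 h, stained with annexin V-FITC/PI per kit instructions, analysed by flow cytometry. Quadrant statistics: lower right taken as apoptotic, upper right as necrotic or post-apoptotic necrotic. Representative of three similar experiments.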

LNCaP = experiment: Cytotoxicity against human LNCAP cells assessed as growth inhibition after 72 hrs by MTT assay; type: functional, cell-based
How it was run: (§3)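 MTT assay: cells treated in triplicate with a range of concentrations for 72 h at 37 °C, 5% CO2. Medium replaced, MTT (5 mg/mL) added for 4 h, then SDS/isobutanol/HCl solubiliser overnight. Absorbance read at 590 nm. Inhibition calculated against control and blank wells; IC50 is concentration giving 50% growth inhibition; three independent experiments.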

MDA-MB-435 [3] = experiment: Induction of apoptosis in human MDA-MB-435 cells assessed as dead cells at 0.5 uM after 24 hrs by annexin-V FITC/propidium iodide staining-based flow cytometry (reference value: 0.61 +/- 0.24%); type: functional
MDA-MB-435 [4] = experiment: Cell cycle arrest in human MDA-MB-435 cells assessed as accumulation at S phase at 0.5 uM after 24 hrs by propidium iodide staining-based flow cytometry (reference value: 57.11%); type: functional
MDA-MB-435 [5] = experiment: Induction of apoptosis in human MDA-MB-435 cells assessed as decrease in procaspase 3 expression after 12 to 24 hrs by Western blotting analysis; type: functional, cell-based; how it was run: as §1
MDA-MB-435 [6] = experiment: Induction of apoptosis in human MDA-MB-435 cells assessed as downregulation of Bcl-2 protein expression at 0.25 to 1 uM after 12 hrs by Western blotting analysis; type: functional, cell-based; how it was run: as §1
MDA-MB-435 [7] = experiment: Induction of apoptosis in human MDA-MB-435 cells assessed as early apoptotic cells at 1 uM after 24 hrs by annexin-V FITC/propidium iodide staining-based flow cytometry (reference value: 0.61 +/- 0.24%); type: functional; how it was run: as §2
MDA-MB-435 [8] = experiment: Cell cycle arrest in human MDA-MB-435 cells assessed as accumulation at sub-G1 phase at 0.25 to 1 uM by propidium iodide staining-based flow cytometry; type: functional; settings: TDE = time-dependent effect, in the assay text read “G2/M phase” for “sub-G1 phase”
How it was run: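 PI-stained DNA content of treated MDA-MB-435 cells read by flow cytometry. Sub-G1 population taken as apoptotic cellular fragments; three independent experiments.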

A549 = experiment: Cytotoxicity against human A549 cells assessed as growth inhibition after 72 hrs by MTT assay; type: functional, cell-based; how it was run: as §3
MDA-MB-435 [9] = experiment: Induction of apoptosis in human MDA-MB-435 cells assessed as dead cells at 1 uM after 24 hrs by annexin-V FITC/propidium iodide staining-based flow cytometry (reference value: 0.61 +/- 0.24%); type: functional
MDA-MB-435 [10] = experiment: Cell cycle arrest in human MDA-MB-435 cells assessed as accumulation at G2/M phase at 0.25 uM after 24 hrs by propidium iodide staining-based flow cytometry (reference value: 14.05%); type: functional
MDA-MB-435 [11] = experiment: Induction of apoptosis in human MDA-MB-435 cells assessed as viable cells at 1 uM after 24 hrs by annexin-V FITC/propidium iodide staining-based flow cytometry (reference value: 98.62 +/- 0.25%); type: functional; settings: MDA-MB-435, 24 h, read-out: Activity; how it was run: as §2
MDA-MB-435 [12] = experiment: Induction of apoptosis in human MDA-MB-435 cells assessed as chromatin condensation at 0.25 to 1 uM by DAPI staining-based fluorscence microscopy; type: functional, cell-based
How it was run: (§4)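 Treated MDA-MB-435 cells washed in ice-cold PBS, fixed 20 min in 4% paraformaldehyde, stained 30 min at 37 °C with DAPI (50 µg/mL) containing 100 µg/mL RNase A. After PBS washes, examined by fluorescence microscopy (excitation 340 nm, emission 488 nm).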

MDA-MB-435 [13] = experiment: Cell cycle arrest in human MDA-MB-435 cells assessed as accumulation at G1 phase at 0.5 uM after 24 hrs by propidium iodide staining-based flow cytometry (reference value: 28.06%); type: functional
MDA-MB-435 [14] = experiment: Induction of apoptosis in human MDA-MB-435 cells assessed as late apoptotic cells at 0.5 uM after 24 hrs by annexin-V FITC/propidium iodide staining-based flow cytometry (reference value: 0.34 +/- 0.08%); type: functional; how it was run: as §2
MDA-MB-435 [15] = experiment: Cell cycle arrest in human MDA-MB-435 cells assessed as accumulation at S phase at 0.25 uM after 24 hrs by propidium iodide staining-based flow cytometry (reference value: 57.11%); type: functional
Calf thymus DNA = experiment: Induction of DNA intercalation activity of calf thymus DNA topoisomerase 1 assessed as unwinding of pBR322 DNA up to 100 uM after 30 mins by Agarose gel electrophoresis; type: nucleic-acid assay; settings: Bos taurus
How it was run: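 Relaxed pBR322 made by treating supercoiled plasmid with excess Topo I (10 units), then proteinase K digestion at 37 °C, phenol-chloroform extraction and ethanol precipitation. Incubated with compound 30 min at 37 °C, run on 1% agarose gel at 5 V/cm for 2 h in TAE, stained with 0.5 µg/mL ethidium bromide, viewed under UV.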

MDA-MB-435 [16] = experiment: Cell cycle arrest in human MDA-MB-435 cells assessed as accumulation at G1 phase at 1 uM after 24 hrs by propidium iodide staining-based flow cytometry (reference value: 28.06%); type: functional
MDA-MB-435 [17] = experiment: Induction of DNA damage in human MDA-MB-435 cells assessed as phosphorylation of ATM at Ser1981 at 0.5 uM after 12 hrs by Western blotting analysis; type: functional, cell-based; how it was run: as §1
MDA-MB-435 [18] = experiment: Induction of apoptosis in human MDA-MB-435 cells assessed as morphological changes at 0.25 to 1 uM by DAPI staining-based fluorescence microscopy; type: functional, cell-based; how it was run: as §4
[19] = target: DNA topoisomerase 2-alpha (Homo sapiens) (UniProt P11388); experiment: Inhibition of recombinant human DNA topoisomerase 2-alpha-mediated relaxation of supercoiled pBR322 DNA at 10 to 100 uM after 30 mins by Agarose gel electrophoresis
How it was run: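 Relaxation assay with 0.5 µg supercoiled pBR322 and 1 unit recombinant human Topo IIα, 20 µL. Incubated 30 min at 30 °C; stopped with 7 mM EDTA. 1% agarose gel, 5 V/cm, 2 h, TAE; ethidium bromide stain, UV. DMSO stocks. At least duplicate.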

Chain of DNA topoisomerase 2-alpha (Homo sapiens) (P11388 whole entry): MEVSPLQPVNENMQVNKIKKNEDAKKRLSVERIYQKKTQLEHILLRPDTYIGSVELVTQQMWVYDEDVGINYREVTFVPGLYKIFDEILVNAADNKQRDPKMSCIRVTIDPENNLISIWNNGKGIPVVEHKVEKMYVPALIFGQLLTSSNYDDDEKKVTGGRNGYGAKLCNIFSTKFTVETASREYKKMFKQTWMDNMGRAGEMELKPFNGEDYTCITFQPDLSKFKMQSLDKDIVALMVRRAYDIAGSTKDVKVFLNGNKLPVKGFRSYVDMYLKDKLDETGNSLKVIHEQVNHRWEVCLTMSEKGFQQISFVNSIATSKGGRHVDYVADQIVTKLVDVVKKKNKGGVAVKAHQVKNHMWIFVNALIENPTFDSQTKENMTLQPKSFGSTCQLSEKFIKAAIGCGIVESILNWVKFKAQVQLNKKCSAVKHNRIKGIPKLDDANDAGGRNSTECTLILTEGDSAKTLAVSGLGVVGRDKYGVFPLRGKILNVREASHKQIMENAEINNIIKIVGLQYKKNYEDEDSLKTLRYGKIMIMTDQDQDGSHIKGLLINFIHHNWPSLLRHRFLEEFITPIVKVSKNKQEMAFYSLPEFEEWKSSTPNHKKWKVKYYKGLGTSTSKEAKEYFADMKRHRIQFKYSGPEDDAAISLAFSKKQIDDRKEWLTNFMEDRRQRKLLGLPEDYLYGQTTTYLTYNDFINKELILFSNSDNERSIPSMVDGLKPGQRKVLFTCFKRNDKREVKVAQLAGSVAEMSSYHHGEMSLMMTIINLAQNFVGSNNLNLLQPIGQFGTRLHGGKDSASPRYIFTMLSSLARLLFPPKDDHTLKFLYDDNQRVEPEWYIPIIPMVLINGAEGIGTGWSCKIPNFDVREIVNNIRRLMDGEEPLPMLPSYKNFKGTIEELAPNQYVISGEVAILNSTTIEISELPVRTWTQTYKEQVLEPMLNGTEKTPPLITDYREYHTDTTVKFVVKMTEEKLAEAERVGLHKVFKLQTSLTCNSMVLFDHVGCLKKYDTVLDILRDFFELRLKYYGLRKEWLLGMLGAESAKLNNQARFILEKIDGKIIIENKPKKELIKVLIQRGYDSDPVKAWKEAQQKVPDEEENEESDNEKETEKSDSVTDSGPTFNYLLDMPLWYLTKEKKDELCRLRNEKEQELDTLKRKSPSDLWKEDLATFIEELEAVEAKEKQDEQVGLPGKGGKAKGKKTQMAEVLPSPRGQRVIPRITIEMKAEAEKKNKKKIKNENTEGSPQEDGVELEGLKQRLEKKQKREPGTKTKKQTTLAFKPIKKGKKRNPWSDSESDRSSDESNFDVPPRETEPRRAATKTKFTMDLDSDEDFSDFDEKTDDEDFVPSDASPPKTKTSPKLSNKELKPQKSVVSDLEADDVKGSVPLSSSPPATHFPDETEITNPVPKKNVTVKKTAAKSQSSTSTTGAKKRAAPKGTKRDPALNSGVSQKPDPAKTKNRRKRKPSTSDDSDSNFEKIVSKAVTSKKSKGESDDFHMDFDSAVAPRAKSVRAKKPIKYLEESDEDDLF

Oc1ccc(-c2ccc(-c3ccc(O)c(O)c3)cc2)cc1
Activity (MDA-MB-435 [1]): Active
viability at 0.5 µM (MDA-MB-435 [2]): 81.6%
growth inhibition (GI) (LNCaP): Active
Activity (MDA-MB-435 [3]): 1.27%
Activity (MDA-MB-435 [4]): 26.38%
Activity (MDA-MB-435 [5]): Dose-dependent effect
Activity (MDA-MB-435 [6]): Active
Activity (MDA-MB-435 [7]): 13.33%
Activity (MDA-MB-435 [8]): tde
growth inhibition (GI) (A549): Active
Activity (MDA-MB-435 [9]): 1.03%
Activity (MDA-MB-435 [10]): 16.24%
viability at 1 µM (MDA-MB-435 [11]): 76.3%
Activity (MDA-MB-435 [12]): Active
Activity (MDA-MB-435 [13]): 30.68%
Activity (MDA-MB-435 [14]): 7.79%
Activity (MDA-MB-435 [15]): 47.81%
Activity (Calf thymus DNA): inactive
Activity (MDA-MB-435 [16]): 22.42%
Activity (MDA-MB-435 [17]): inactive
Activity (MDA-MB-435 [18]): Active
inhibition [19]: Active

From ChEMBL document CHEMBL2424614, “A novel p-terphenyl derivative inducing cell-cycle arrest and apoptosis in MDA-MB-435 cells through topoisomerase inhibition” (Eur J Med Chem, 2013)
